Source: PubChem
Compounds with a hit are over-represented: about 4% of the library has one in this group of screens.
KCNQ1 inh – human KCNQ1 channel inhibition; CHO-K1 KCNQ1, FluxOR thallium flux fluorescence; hits give high values; hit rate 1.3% among 310,000; B-score at 10 µM;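 active = compounds whose thallium flux B-score, printed positive for inhibition, exceeds three library SD while starting fluorescence stays within three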;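 note: channel opened by potassium depolarization with thallium stimulus after 20 min compound exposure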
KCNK9 block – inhibitors of human KCNK9 two-pore domain potassium channel; AID 488922; Q9NPC2; hit rate 1.2% among 310,000; B-score at 10 µM; HEK293 KCNK9, FluxOR thallium flux fluorescence; hits give low values;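 active = ratio B-score over 3 SD below the library mean, with starting fluorescence within 5 SD of its mean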;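 note: negative B-score means less thallium flux so channel inhibition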
PHOSPHO1 block – inhibitors of human PHOSPHO1 phosphatase; recombinant PHOSPHO1, absorbance phosphatase assay; inhibition, % at 13.3 µM; hit rate 1.1% among 290,000; AID 1565; in the data active = inhibition above about 60%
Target sequence (Q8TCT1 whole entry, looked up): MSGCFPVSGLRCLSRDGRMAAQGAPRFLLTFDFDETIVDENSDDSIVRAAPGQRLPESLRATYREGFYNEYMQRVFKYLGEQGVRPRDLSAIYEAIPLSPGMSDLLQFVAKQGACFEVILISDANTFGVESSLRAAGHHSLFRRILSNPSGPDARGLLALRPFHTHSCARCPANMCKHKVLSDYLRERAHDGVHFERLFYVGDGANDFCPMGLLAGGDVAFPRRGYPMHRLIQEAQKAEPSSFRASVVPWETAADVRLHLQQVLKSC
KCNQ1 pot – human KCNQ1 channel potentiation or activation | CHO-K1 KCNQ1, thallium flux FluxOR fluorescence; hits give high values | hit rate 0.35% among 310,000 | B-score at 10 µM | P51787;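 active = fluorescence ratio B-score, a plate-corrected score, at least three library SD, with initial intensity B-score within 5 SD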
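Assay system: CHO-K1 cells stably expressing KCNQ1. Medium: assay buffer for compound exposure, DMSO matched across wells. Timing: 37 °C overnight plating, 90-min dark dye load, 20-min compound pretreatment. Signal: kinetic FluxOR fluorescence, 10 s baseline plus 110 s post-stimulus.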
KCNK3 block – human KCNK3 channel inhibition, primary screen. O14649. CHO-KCNK3 thallium flux, FluxOR fluorescence; hits give low values. hit rate 0.84% among 340,000. B-score at 10 µM;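 active = B-score under library mean minus 4 SD, starting fluorescence ratio at most library mean plus 5 SD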;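 note: more negative B-score means stronger inhibition of thallium flux through KCNK3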
hERG rescue – hERG (human) protection from proarrhythmic block | CHO-hERG, FluxOR thallium flux, dofetilide IC70 present | activation (rescue from dofetilide block), less the hit threshold, % at 10 µM | hit rate 0.51% among 310,000 | AID 1511;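 active = activation above the mean of controls blocked by dofetilide plus 5 SD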;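 note: thallium influx through hERG after potassium depolarization seen as dye fluorescence rise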
The depositor's hits bear a star; i = inactive; . = no result shown.

SMILES	KCNQ1 inh	KCNK9 block	PHOSPHO1 block	KCNQ1 pot	KCNK3 block	hERG rescue
CCOC(=O)C(C)Sc1nc(-c2ccccc2)nc2ccc(F)cc12 (stereo unspecified)	i	i	17.9	i	i	-14.2
CCOC(=O)c1ccc(/C=C2/C=C(c3ccccc3)N(c3ccc(Cl)c(C(=O)O)c3)C2=O)cc1	11*	i	-8.2	i	i	-23.8
CCOc1ccc(NC(=O)CC2C(=O)N(C)C(=S)N2Cc2ccc3c(c2)OCO3)cc1 (stereo unspecified)	i	i	14.6	i	i	-9.2
CCc1ccc(NC(=O)c2ccccc2Br)cc1	i	-7.37*	45.6	i	i	-11.5
S=c1[nH]nc(-c2cccnc2)o1	i	i	89.5*	i	i	-8.0
CNC(=S)N1CCN(C(c2ccccc2)c2ccccc2)CC1	i	i	31.2	i	i	-33.1
COC(=O)c1ccc(CN2CCN(Cc3ccc(F)cc3)C(CCO)C2)cc1 (stereo unspecified)	i	i	49.8	i	i	-17.2
Cc1ccc(C(=O)C(C)OC(=O)C2CCN(c3ccc(C(F)(F)F)cn3)CC2)cc1C (stereo unspecified)	6*	i	.	i	i	-5.2
O=C(c1cccc(S(=O)(=O)N2CCc3ccccc32)c1)N1CCc2ccccc2C1	.	.	.	.	-9.42*	.
O=c1c2cccc(Cl)c2nc2n1Cc1ccccc1-2	i	i	81.3*	i	i	-8.4
N#CC1=C2SCN(Cc3ccco3)CN2C(=O)CC1c1ccccc1F (stereo unspecified)	i	i	82.7*	i	i	-9.0
Cc1onc(-c2ccccc2)c1C(=O)Nc1nc(-c2ccccc2)cs1	6*	i	17.1	i	i	-5.1
COc1cccc(S(=O)(=O)NCc2ccc(C(=O)N3CCN(c4ccccc4OC)CC3)cc2)c1	i	i	22.6	i	i	-7.5
CCOC(=O)c1ccc(NC(=S)NNC(=O)c2cc(-c3cccnc3)nc3ccccc23)cc1	10*	i	-126.7	i	i	-22.2
COc1cc([N+](=O)[O-])ccc1NC(=O)Nc1ccc2c(c1)OCCO2	i	i	41.8	i	i	4.6*
O=c1[nH]sc2ccccc12	i	i	12.3	13*	i	-7.5
Cc1ccc(NC(=O)COC(=O)CCn2c(C)csc2=O)c([N+](=O)[O-])c1	i	i	.	i	i	-14.6
Cc1ccc(S[C@@H](CCN2CC[C@H](C(C)(C)C)CCC2=O)c2ccccc2)cc1	7*	i	15.2	i	i	-5.7
COc1cc(N2CCCC2)c(OC)cc1/C=C(/C#N)c1ccc(Br)cc1	i	i	27.9	i	i	-10.5
CCc1ccc(C(=O)CSc2ncn[nH]2)cc1	i	i	88.5*	i	i	-3.3
CCCC(=O)Nc1cc(C)c(NC(=O)c2ccncc2)cn1	i	i	2.8	i	i	-4.7
Clc1ccc(C=NN2CCCCCC2)cc1	.	.	.	.	i	.
CC(=O)/C(=C/N(C)C)C(=O)Nc1ccc(Cl)cc1Cl	10*	i	16.3	i	i	-6.5
CCOc1ccccc1N	.	.	.	.	i	.
CN1CCc2c(sc3c2C(=O)NC(c2ccccc2)N3)C1 (stereo unspecified)	i	i	13.4	i	i	-3.0
SMILES	KCNQ1 inh	KCNK9 block	PHOSPHO1 block	KCNQ1 pot	KCNK3 block	hERG rescue
C#CCN1C=CC(=O)[C@@H](OC(=O)Nc2ccc(Cl)cc2)[C@H]1c1ccccc1Br	.	.	.	.	i	.
CCOC(=O)Nc1ccc2c(c1)N(C(=O)CCN(C)C)c1ccccc1S2	i	i	33.0	i	i	-10.0
COc1ccc(NC(=O)CN(C)S(=O)(=O)c2ccc3[nH]c(=O)oc3c2)cc1	i	i	62.9*	i	i	-7.4
CCOC(=O)N1CCN(C(=O)CCCCCn2c(=S)[nH]c3cc4c(cc3c2=O)OCO4)CC1	i	i	-11.2	i	i	-8.0
COc1ccc(-c2c(C#N)c(SCc3c(C)noc3C)nc3c2C(=O)CC(C)(C)C3)cc1	i	i	-15.0	i	i	-6.1
O=C(/C=C/c1ccc(Cl)cc1Cl)c1nc2ccccc2[nH]1	i	i	-76.6	i	i	-13.1
CCOC(=O)CC1=C(C(=O)OCC)C(c2cccs2)C(C#N)=C(N)O1 (stereo unspecified)	i	i	-7.4	i	i	-4.2
CCC(=O)N1N=C(c2ccc(NS(C)(=O)=O)cc2)CC1c1ccc(N(C)C)cc1 (stereo unspecified)	i	i	-24.1	i	i	-14.1
CC(C)(C)c1ccc(C(=O)NC(=S)N2CCCC2)cc1	i	i	41.4	i	i	-8.3
COc1ccc([C@H]2CC(=O)C=C(c3cccc(OCc4ccccc4)c3)C2)cc1	.	.	.	.	i	.
O=C(NCCNS(=O)(=O)c1ccccc1)c1cc(OCC(F)(F)F)ccc1OCC(F)(F)F	i	i	62.3*	i	i	-7.8
O=[N+]([O-])c1ccc(N/N=C/c2ccc[nH]2)cc1	.	.	90.4*	.	i	.
Cc1cc(C)nc(N(C#N)Cc2ccccc2)n1	i	i	35.6	i	i	-9.8
C=C(C)CSc1nc2nc(C)c(Br)cc2[nH]1	i	i	82.7*	i	i	-11.9
COc1ccccc1-n1c(C)nc(=O)c(-c2ccccc2)c1C	i	i	-31.2	i	i	5.3*
Cc1nc2nc(SCC(=O)NCCCN3CCOCC3)nn2c(C)c1Cc1ccccc1	i	i	20.5	i	i	-9.7
Cc1csc(NC(=O)C2C3C=CC(C3)C2C(=O)O)n1 (stereo unspecified)	i	i	17.4	i	i	5.4*
O=C(N=C1c2ccccc2CN1c1ccc(F)c(Cl)c1)c1cccnc1Cl	i	-10.6*	-10.5	i	.	-7.2
N#CC1=C2SCN(c3ccc(F)cc3)CN2C(=O)CC1c1cccc(F)c1 (stereo unspecified)	i	i	64.4*	i	i	-8.9
CC(O)/C=C/c1cccc[n+]1C (stereo unspecified)	i	i	83.6*	i	i	-3.2
